What was measured:
Assay type in all cases: functional, cell-based; call rule not given here
C-33-A = assay: Cytotoxicity against human C33A cells after 48 hrs by sulforhodamine B assay
In short: (§1)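 Cells kept below passage 15 in recommended medium with 10% FBS, gentamycin and amphotericin B, 37 °C, 5% CO₂. Seeded at 1 × 10⁴ cells/well overnight, then given serial two-fold dilutions (100 to 1.6) for 48 h, with untreated controls. Fixed in ice-cold 50% TCA, stained with 0.4% SRB in 1% acetic acid, read at 540 nm. IC₅₀ from dose–response curves of % growth inhibition.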

A549 = assay: Cytotoxicity against human A549 cells after 48 hrs by sulforhodamine B assay; in short: as §1
MCF7 = assay: Cytotoxicity against human MCF7 cells after 48 hrs by sulforhodamine B assay; in short: as §1
KB = assay: Cytotoxicity against human KB cells after 48 hrs by sulforhodamine B assay; in short: as §1
NIH3T3 = assay: Cytotoxicity against mouse NIH/3T3 cells after 48 hrs by sulforhodamine B assay; in short: as §1
[1] = Homo sapiens, C-33-A, 48 h, read-out: IC50
[2] = Homo sapiens, KB, 48 h, read-out: IC50
[3] = Homo sapiens, A549, 48 h, read-out: IC50
[4] = Homo sapiens, MCF7, 48 h, read-out: IC50
[5] = Mus musculus, NIH3T3, 48 h, read-out: IC50

| SMILES | IC50 (C-33-A; c-33-a) | IC50 (A549; a549) | IC50 (MCF7; mcf7) | IC50 (KB; kb) | IC50 (NIH3T3; nih3t3) | IC50 (C-33-A; [1]) | IC50 (KB; [2]) | IC50 (A549; [3]) | IC50 (MCF7; [4]) | IC50 (NIH3T3; [5]) |
| --- | --- | --- | --- | --- | --- | --- | --- | --- | --- | --- |
| CC(=O)c1cc2cc(/C=C/C(=O)c3ccc(Cl)cc3)c3ccccc3c2oc1=O | Not Active | Not Active | Not Active | Not Active | Not Active |  |  |  |  |  |
| COC(=O)c1cc2cc(/C=C/C(=O)c3ccc(Cl)cc3)c3ccccc3c2oc1=O | Not Active | Not Active | Not Active | Not Active | Not Active |  |  |  |  |  |
| CCOC(=O)c1cc2cc(/C=C/C(=O)c3ccccc3)c3ccccc3c2oc1=O | Not Active | Not Active | Not Active | Not Active | Not Active |  |  |  |  |  |
| CCOC(=O)c1cc2cc(/C=C/C(=O)c3ccc(C)cc3)c3ccccc3c2oc1=O | Not Active | Not Active | Not Active | Not Active | Not Active |  |  |  |  |  |
| CCOC(=O)c1cc2cc(/C=C/C(=O)c3ccc(Cl)cc3)c3ccccc3c2oc1=O | Not Active | Not Active | Not Active | Not Active | Not Active |  |  |  |  |  |
| CCC(C)c1cc(C=O)cc2cc(C(=O)OC)c(=O)oc12 (configuration not stated) |  | Not Active | Not Active |  | Not Active | 88 µM | 146 µM |  |  |  |
| CCOC(=O)c1cc2cc(C=O)cc(C(C)CC)c2oc1=O (configuration not stated) |  |  |  |  | Not Active | 64.3 µM | 132 µM |  |  |  |
| CCC(C)c1cc(/C=C/C(=O)c2ccc(Cl)cc2)cc2cc(C(C)=O)c(=O)oc12 (configuration not stated) | Not Active | Not Active | Not Active | Not Active | Not Active |  |  |  |  |  |
| CCC(C)c1cc(/C=C/C(=O)c2ccccc2)cc2cc(C(=O)OC)c(=O)oc12 (configuration not stated) |  |  |  |  | Not Active | 6.28 µM | 13.4 µM | 10.7 µM | 11.4 µM |  |
| CCC(C)c1cc(/C=C/C(=O)c2ccc(Cl)cc2)cc2cc(C(=O)OC)c(=O)oc12 (configuration not stated) |  |  |  |  |  | 5.9 µM | 28.2 µM | 16.7 µM | 10.8 µM | 42.4 µM |
| CCOC(=O)c1cc2cc(/C=C/C(=O)c3ccccc3)cc(C(C)CC)c2oc1=O (configuration not stated) |  |  |  |  | Not Active | 8.12 µM | 10.5 µM | 12.9 µM | 88.1 µM |  |
| CCOC(=O)c1cc2cc(/C=C/C(=O)c3ccc(C)cc3)cc(C(C)CC)c2oc1=O (configuration not stated) |  |  |  |  | Not Active | 3.59 µM | 18 µM | 32.8 µM | 81.1 µM |  |
| CCOC(=O)c1cc2cc(/C=C/C(=O)c3ccc(Cl)cc3)cc(C(C)CC)c2oc1=O (configuration not stated) |  |  |  |  |  | 4.54 µM | 14.3 µM | 12.8 µM | 11.1 µM | 38.4 µM |
| CC(=O)c1cc2cc(C=O)c3ccccc3c2oc1=O |  | Not Active |  |  | Not Active | 72.8 µM | 109 µM |  | 147 µM |  |
| CCC(C)c1cc(C=O)cc2cc(C(C)=O)c(=O)oc12 (configuration not stated) |  | Not Active |  |  | Not Active | 70 µM | 176 µM |  | 141 µM |  |
| COC(=O)c1cc2cc(C=O)c3ccccc3c2oc1=O |  |  |  |  |  | 30.1 µM | 57.9 µM | 75.7 µM | 61.7 µM | 66 µM |
| CCOC(=O)c1cc2cc(C=O)c3ccccc3c2oc1=O |  | Not Active |  |  | Not Active | 93.5 µM | 124 µM |  | 155 µM |  |
| CC(=O)c1cc2cc(/C=C/C(=O)c3ccccc3)c3ccccc3c2oc1=O | Not Active | Not Active | Not Active | Not Active | Not Active |  |  |  |  |  |
| CC(=O)c1cc2cc(/C=C/C(=O)c3ccc(C)cc3)c3ccccc3c2oc1=O | Not Active | Not Active | Not Active | Not Active | Not Active |  |  |  |  |  |
| COC(=O)c1cc2cc(/C=C/C(=O)c3ccccc3)c3ccccc3c2oc1=O |  | Not Active |  |  | Not Active | 62.4 µM | 90.8 µM |  | 103 µM |  |
| COC(=O)c1cc2cc(/C=C/C(=O)c3ccc(C)cc3)c3ccccc3c2oc1=O |  | Not Active |  |  | Not Active | 52 µM | 70.4 µM |  | 118 µM |  |
| COc1cccc2c1C(=O)c1c(O)c3c(c(O)c1C2=O)C[C@@](O)(C(=O)CO)C[C@@H]3O[C@H]1C[C@H](N)[C@H](O)[C@H](C)O1 [DOXORUBICIN] |  |  |  |  |  | 0.82 µM | 0.22 µM | 0.52 µM | 0.61 µM |  |

Source: ChEMBL document CHEMBL1287785, “Synthesis and in vitro evaluation of novel coumarin-chalcone hybrids as potential anticancer agents” (Bioorg Med Chem Lett, 2010)
